ChEMBL document CHEMBL1157311, “Aurilides B and C, cancer cell toxins from a Papua New Guinea collection of the marine cyanobacterium Lyngbya majuscula” (2006)
The source made the active and inactive calls. The rule behind the calls is not given here.

Key:
KM12 = assay: Growth inhibition of human KM12 cells; type: functional; conditions: read-out: pTGI
COLO 205 = assay: Growth inhibition of human COLO205 cells; type: functional
[1] = Growth inhibition of human […] cells; type: functional
DU-145 = assay: Growth inhibition of human DU145 cells; type: functional
[2] = Cytotoxicity against mouse Neuro2a cells after 48 hrs by MTT assay; type: functional; conditions: N2a, read-out: LC50 (the source's name)
Method in brief: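 Cells seeded at 6000/well and grown 24 h, then given test chemicals dissolved in DMSO and diluted in serum-free medium (DMSO under 0.5% final). Viability read by MTT reduction after 48 h exposure; LC50 reported. Method follows Alley et al.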

A10 = assay: Disruption of microfilament in rat A10 cells at 2.9 uM after 24 hrs by rhodamine-phalloidin assay; type: functional, cell-based
Method in brief: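 A-10 smooth muscle cells grown on glass coverslips in BME with 10% fetal calf serum and exposed 24 h. Fixed in 3% paraformaldehyde, permeabilised with 0.2% Triton X-100, reduced with NaBH4, then stained 45 min with 100 nM TRITC-phalloidin for actin and with DAPI for DNA. Microfilament network scored by fluorescence microscopy.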

HCT-15 = assay: Growth inhibition of human HCT15 cells; type: functional
SNB-19 = assay: Growth inhibition of human SNB19 cells; type: functional
SF-268 = assay: Growth inhibition of human SF268 cells; type: functional
K562 = assay: Growth inhibition of human K562 cells; type: functional
SF-539 = assay: Growth inhibition of human SF539 cells; type: functional
NCI-H322M = assay: Growth inhibition of human NCI-H322M cells; type: functional
[3] = Growth inhibition of human OVACR4 cells; type: functional
NCI-H460 = assay: Growth inhibition of human NCI-H460 cells; type: functional; conditions: read-out: pLC50 (the source's name) (converted)
SK-MEL-28 = assay: Growth inhibition of human SK-MEL-28 cells; type: functional
U-251 = assay: Growth inhibition of human U251 cells; type: functional
HT-29 = assay: Growth inhibition of human HT29 cells; type: functional
HOP-62 = assay: Growth inhibition of human HOP62 cells; type: functional
SF-295 = assay: Growth inhibition of human SF295 cells; type: functional
HCC 2998 = assay: Growth inhibition of human HCC2998 cells; type: functional
MDA-MB-231 = assay: Growth inhibition of human MDA-MB-231 cells; type: functional
LOX IMVI = assay: Growth inhibition of human LOX IMVI cells; type: functional
EKVX = assay: Growth inhibition of human EKVX cells; type: functional
[4] = Growth inhibition of human OVACR3 cells; type: functional
TK-10 = assay: Growth inhibition of human TK10 cells; type: functional
BT-549 = assay: Growth inhibition of human BT549 cells; type: functional
NCI-H23 = assay: Growth inhibition of human NCI-H23 cells; type: functional
NCI/ADR-RES = assay: Growth inhibition of human NCI/ADR-RES cells; type: functional
NCI-H522 = assay: Growth inhibition of human NCI-H522 cells; type: functional
SR = assay: Growth inhibition of human SR cells; type: functional
[5] = read-out: pLC50 (the source's name) (converted)

CC/C=C(\C)[C@H]1OC(=O)[C@H](C)N(C)C(=O)[C@H](C(C)C)NC(=O)CN(C)C(=O)[C@H]([C@H](C)CC)N(C)C(=O)[C@H](C(C)C)NC(=O)[C@@H]([C@@H](C)CC)OC(=O)/C(C)=C/C[C@H](O)[C@@H]1C [AURILIDE B]
TGI (KM12): > 100000 nM | GI50 (COLO 205): < 10 nM | CC50 (COLO 205; [5]): > 100000 nM | TGI (COLO 205; read-out: pTGI): > 100000 nM | GI50 [1]: < 10 nM | TGI ([1]; read-out: pTGI): < 10 nM | GI50 (DU-145): < 10 nM | CC50 (DU-145; [5]): < 10 nM | TGI (DU-145; read-out: pTGI): < 10 nM | CC50 [2]: 10 nM | Activity (A10): Active | GI50 (HCT-15): < 10 nM | CC50 (HCT-15; [5]): > 100000 nM | TGI (HCT-15; read-out: pTGI (converted)): 170 nM | GI50 (SNB-19): < 10 nM | CC50 (SNB-19; [5]): > 100000 nM | TGI (SNB-19; read-out: pTGI (converted)): 19.9 nM | GI50 (SF-268): < 10 nM | CC50 (SF-268; [5]): 794 nM | GI50 (K562): < 10 nM | CC50 (K562; [5]): 100 nM | TGI (K562; read-out: pTGI): < 10 nM | GI50 (SF-539): < 10 nM | CC50 (SF-539; [5]): < 10 nM | TGI (SF-539; read-out: pTGI): < 10 nM | GI50 (NCI-H322M): < 10 nM | TGI (NCI-H322M; read-out: pTGI): < 10 nM | GI50 [3]: < 10 nM | CC50 [3, 5]: > 100000 nM | TGI ([3]; read-out: pTGI): < 10 nM | CC50 (NCI-H460): 77600 nM | GI50 (SK-MEL-28): < 10 nM | CC50 (SK-MEL-28; [5]): > 100000 nM | TGI (SK-MEL-28; read-out: pTGI): < 10 nM | GI50 (U-251): < 10 nM | TGI (U-251; read-out: pTGI): < 10 nM | GI50 (HT-29): < 10 nM | CC50 (HT-29; [5]): > 100000 nM | TGI (HT-29; read-out: pTGI): > 100000 nM | GI50 (HOP-62): < 10 nM | CC50 (HOP-62; [5]): < 10 nM | TGI (HOP-62; read-out: pTGI): < 10 nM | GI50 (SF-295): < 10 nM | CC50 (SF-295; [5]): > 100000 nM | TGI (SF-295; read-out: pTGI): < 10 nM | GI50 (HCC 2998): < 10 nM | CC50 (HCC 2998; [5]): < 10 nM | TGI (HCC 2998; read-out: pTGI): < 10 nM | GI50 (MDA-MB-231): < 10 nM | TGI (MDA-MB-231; read-out: pTGI): < 10 nM | GI50 (LOX IMVI): < 10 nM | GI50 (EKVX): < 10 nM | CC50 (EKVX; [5]): < 10 nM | TGI (EKVX; read-out: pTGI): < 10 nM | GI50 [4]: < 10 nM | TGI ([4]; read-out: pTGI): < 10 nM | GI50 (TK-10): < 10 nM | CC50 (TK-10; [5]): < 10 nM | TGI (TK-10; read-out: pTGI): < 10 nM | GI50 (BT-549): < 10 nM | GI50 (NCI-H23): < 10 nM | CC50 (NCI-H23; [5]): < 10 nM | TGI (NCI-H23; read-out: pTGI): < 10 nM | GI50 (NCI/ADR-RES): < 10 nM | CC50 (NCI/ADR-RES; [5]): < 10 nM | TGI (NCI/ADR-RES; read-out: pTGI): < 10 nM | GI50 (NCI-H522): < 10 nM | CC50 (NCI-H522; [5]): > 100000 nM | TGI (NCI-H522; read-out: pTGI): < 10 nM | GI50 (SR): < 10 nM | CC50 (SR; [5]): < 10 nM | TGI (SR; read-out: pTGI): < 10 nM
